Compound activity from PubChem.
Shown are actives, neighbours in structure and some others; about 5.9% of the full set was active somewhere.
T cruzi growth-1: inhibitors of T. cruzi proliferation; inhibition, % at 8.34 µM; 77,000 compounds, 5.9% hits; T. cruzi beta-gal in NIH3T3, GalScreen luminescence, 90 h;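 active = mean inhibition above about 93%, with at least 55% of replicates each passing it, limit read from the data, passing the limit was not always enough; inconclusive = only one of those two conditions holds; inactive = neither condition holds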
Pf Dd2 growth: blocks growth of Plasmodium falciparum Dd2 parasites; AID 1159554; P. falciparum Dd2 growth, SYBR Green, 72 h; active compounds read low; 94,000 compounds, 2.3% hits; activity change, % at 10 µM; in the data active = activity change below about -80%; inconclusive = no clear call, values can overlap the other calls
IDH1 mut inh: IDH1 R132H (human) inhibition | O75874 | IDH1 R132H reductase, diaphorase/resazurin fluorescence, 60 min | inhibition, % at 10 µM | 70,000 compounds, 0.18% hits | AID 624101; in the data active = inhibition above about 34%; inconclusive = no clear call, values can overlap the other calls; inactive = below about 11%
Target sequence (O75874 whole entry R132H): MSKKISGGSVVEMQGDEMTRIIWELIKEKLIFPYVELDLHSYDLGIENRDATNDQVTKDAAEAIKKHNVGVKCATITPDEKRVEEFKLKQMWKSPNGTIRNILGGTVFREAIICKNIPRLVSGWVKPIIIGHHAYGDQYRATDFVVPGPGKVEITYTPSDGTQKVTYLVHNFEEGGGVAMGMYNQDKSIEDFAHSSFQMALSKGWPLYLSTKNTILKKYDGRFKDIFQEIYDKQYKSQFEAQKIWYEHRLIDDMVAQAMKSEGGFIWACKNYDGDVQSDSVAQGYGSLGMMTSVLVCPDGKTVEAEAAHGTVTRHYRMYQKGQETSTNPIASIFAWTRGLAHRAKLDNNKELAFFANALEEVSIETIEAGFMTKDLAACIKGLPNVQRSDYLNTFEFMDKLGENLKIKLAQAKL
KDM4C inh: KDM4C (human) demethylase inhibition; Q9H3R0; GST-KDM4C 2-372, H3K9me3 peptide, LANCE TR-FRET; inhibition, % at 12.5 µM; 96,000 compounds, 0.15% hits; AID 720574;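 active = mean replicate inhibition above about 25%, with at least 55% of replicates also reaching it, limit read from the data, passing the limit was not always enough; inconclusive = only one of those two conditions met; inactive = neither condition met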
Target sequence (Q9H3R0 2-372 limits assumed): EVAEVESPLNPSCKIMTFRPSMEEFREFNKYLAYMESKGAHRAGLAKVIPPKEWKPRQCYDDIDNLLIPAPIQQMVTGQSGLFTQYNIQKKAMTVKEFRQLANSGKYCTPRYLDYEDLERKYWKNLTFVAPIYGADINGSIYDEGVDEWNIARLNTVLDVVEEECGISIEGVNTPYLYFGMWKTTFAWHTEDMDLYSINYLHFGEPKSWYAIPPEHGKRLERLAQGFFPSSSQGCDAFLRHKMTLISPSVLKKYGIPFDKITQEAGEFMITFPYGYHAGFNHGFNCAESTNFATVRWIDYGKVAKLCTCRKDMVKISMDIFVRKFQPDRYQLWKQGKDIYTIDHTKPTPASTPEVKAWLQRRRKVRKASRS
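Compound: one test concentration per compound; Material: GST-GASC-1 enzyme fragment 2-372; Amount: GASC-1 enzyme at 10 nM final in reaction; Also added: H3K9me3 peptide substrate, Fe(II), 2-oxoglutarate; Technique: LANCE TR-FRET; Times: 30 min demethylation and 1 h detection at room temperature.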
T cruzi growth-2: blocks T. cruzi growth in NIH3T3 host cells; inhibition, % at 8.35 µM; T. cruzi beta-gal in NIH3T3, GalScreen luminescence, 90 h; 5,600 compounds, 72% hits; AID 651739; shares compounds with T cruzi growth-1;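 active = mean replicate inhibition above about 95% and at least 55% of replicates individually reaching it, limit read from the data; inconclusive = only one of the two criteria is met; inactive = neither criterion is met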
T cruzi growth-3: Trypanosoma cruzi proliferation inhibition. shares compounds with T cruzi growth-1. T. cruzi beta-gal in NIH3T3, GalScreen luminescence, 90 h. inhibition, % at 2.09 µM. 5,600 compounds, 21% hits;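 active = mean inhibition above about 95%, with at least 55% of replicates also reaching it, limit read from the data; inconclusive = meets just one of the two conditions; inactive = meets neither condition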
3T3 cytotox: NIH/3T3 (mouse) viability loss; cytotoxicity (signal decrease), % at 8.35 µM; NIH/3T3 viability, CellTiter-Glo ATP luminescence, 90 h; shares compounds with T cruzi growth-1; 5,600 compounds, 14% hits; AID 651742;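 active = mean signal decrease across replicates above about 35% based on untreated-well scatter, with enough replicates individually passing, limit read from the data; inconclusive = no rule stated though some were filed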
3T3 cytotox 2: NIH/3T3 (mouse) viability loss. 5,600 compounds, 56% hits. AID 651744. inhibition, % at 24.9 µM. NIH/3T3 viability, CellTiter-Glo ATP luminescence, 90 h. shares compounds with T cruzi growth-1;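 active = mean loss of cell viability signal at or above a set limit, and enough replicates individually reaching it; inconclusive = meets only the mean limit or only the replicate share; inactive = meets neither condition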
Large screens that a line does not name were inactive (follow-up assays come after a bar, where shown); ! = not confirmed by another sample.

Cc1ccc(-c2ccc3c(c2)O[C@H](CN(C)C(=O)Nc2ccc(F)cc2)[C@@H](C)CN([C@@H](C)CO)S3(=O)=O)cc1	T cruzi growth-1 114.2 | T cruzi growth-2 103.2 | T cruzi growth-3 inactive | 3T3 cytotox 40.4 | 3T3 cytotox 2 96.1
C[C@@H]1CN([C@@H](C)CO)C(=O)c2cc(C#CCN(C)C)cnc2O[C@H]1CN(C)C(=O)c1cnccn1	none
C[C@H](C(=O)N(C)C[C@@H]1OCc2ccccc2-c2c(n(C)c3ccccc23)C(=O)N([C@H](C)CO)C[C@H]1C)c1ccccc1	none (no result: T cruzi growth-1, IDH1 mut inh)
CC=Cc1ccc2n(c1=O)C[C@H]1[C@H](CO)[C@@H](C(=O)NCC(F)(F)F)N(C(=O)c3cccnc3)[C@@H]21 (mixture of isomers)	T cruzi growth-1 active (no result: Pf Dd2 growth, IDH1 mut inh) | T cruzi growth-2 inactive | T cruzi growth-3 inactive | 3T3 cytotox inactive | 3T3 cytotox 2 inactive
CC(C)NC(=O)N[C@@H]1CC[C@@H](CCNS(=O)(=O)c2ccc(Cl)cc2)O[C@H]1CO	none
O=C(CN1CCOCC1)N[C@H]1CC[C@H](CCNC(=O)Nc2cc(F)ccc2F)O[C@@H]1CO	none
Cc1ccc(S(=O)(=O)Nc2ccc3c(c2)C(=O)N([C@@H](C)CO)C[C@@H](C)[C@@H](CN(C)Cc2ccccc2)OCCCC[C@@H](C)O3)cc1	T cruzi growth-1 inconclusive (no result: IDH1 mut inh) | T cruzi growth-2 inactive | T cruzi growth-3 inactive | 3T3 cytotox inactive | 3T3 cytotox 2 105
COc1ccc(NC(=O)Nc2ccc3c(c2)C(=O)N([C@@H](C)CO)C[C@H](C)[C@H](CN(C)C(=O)Nc2ccc(C(F)(F)F)cc2)OCCCC[C@H](C)O3)cc1	T cruzi growth-1 inconclusive | T cruzi growth-2 104.2 | T cruzi growth-3 111.5 | 3T3 cytotox inactive | 3T3 cytotox 2 inactive
C[C@H]1CN([C@@H](C)CO)S(=O)(=O)c2ccc(C3=CCCC3)cc2O[C@H]1CN(C)Cc1ccccc1	T cruzi growth-1 97 | T cruzi growth-2 96 | T cruzi growth-3 inactive | 3T3 cytotox inconclusive | 3T3 cytotox 2 107
C[C@@H](O)C#Cc1ccc2c(c1)O[C@@H](CN(C)C(=O)C1CCC1)[C@@H](C)CN([C@@H](C)CO)S2(=O)=O	none (no result: IDH1 mut inh)
O=S(=O)(c1ccccc1F)N1CCCCN2[C@H](C1)[C@@H](c1ccc(-c3cccnc3)cc1)[C@@H]2CO	none (no result: IDH1 mut inh)
COCC#Cc1ccc([C@@H]2[C@@H](CO)N3CCCCN(Cc4cncnc4)C[C@@H]23)cc1	T cruzi growth-1 105.6 (no result: IDH1 mut inh) | T cruzi growth-2 inconclusive | T cruzi growth-3 inactive | 3T3 cytotox inactive | 3T3 cytotox 2 inactive
COc1ccccc1-c1ccc2c(c1)O[C@@H](CN(C)C(=O)c1ccccc1)[C@H](C)CN([C@H](C)CO)S2(=O)=O	none
CCCC#Cc1ccc([C@H]2[C@@H](CO)N3CCCCN(Cc4ccncc4)C[C@H]23)cc1	none (no result: IDH1 mut inh)
O=C(NCc1cccs1)c1cc(-c2ccccc2)oc1C(F)(F)F	none (no result: T cruzi growth-1, Pf Dd2 growth, KDM4C inh)
N#C[C@@H]1[C@@H](c2ccc(-c3cccc(F)c3)cc2)[C@@H](CO)N1C(=O)NC1CCCC1	none
CCCC#Cc1cnc2c(c1)C(=O)N([C@H](C)CO)C[C@@H](C)[C@@H](CN(C)S(=O)(=O)c1cccc(OC)c1)O2	T cruzi growth-1 104.0 | T cruzi growth-2 99.1 | T cruzi growth-3 inactive | 3T3 cytotox 36.8 | 3T3 cytotox 2 64.7
C[C@H]1CN([C@@H](C)CO)C(=O)c2cc(C#Cc3ccccc3F)cnc2O[C@@H]1CN(C)S(=O)(=O)c1ccccc1F	T cruzi growth-1 114.8 | T cruzi growth-2 110.6 | T cruzi growth-3 inactive | 3T3 cytotox inactive | 3T3 cytotox 2 42.7
C[C@@H]1CN([C@@H](C)CO)C(=O)c2cc(N(C)C)ccc2O[C@@H](C)CCCCO[C@@H]1CN(C)C(=O)NC1CCCCC1	T cruzi growth-1 103.4 | T cruzi growth-2 inactive | T cruzi growth-3 inactive | 3T3 cytotox inactive | 3T3 cytotox 2 inactive
Cc1noc(C)c1S(=O)(=O)N(C)C[C@H]1Oc2ccc(NC(=O)CCC(F)(F)F)cc2CC(=O)N([C@@H](C)CO)C[C@@H]1C	none
C[C@@H]1CCCCO[C@H](CN(C)S(=O)(=O)c2ccc(F)cc2)[C@@H](C)CN([C@@H](C)CO)C(=O)c2cc(NC(=O)Nc3ccc(F)cc3)ccc2O1	T cruzi growth-1 100.1 | T cruzi growth-2 108.1 | T cruzi growth-3 inactive | 3T3 cytotox inactive | 3T3 cytotox 2 50.9
CN(C)CC#Cc1ccc([C@@H]2[C@H](CO)N3CCCCN(C(=O)C4CCC4)C[C@@H]23)cc1	none (no result: IDH1 mut inh)
C[C@H](CO)N1C[C@H](C)[C@@H](CN(C)Cc2ccc(Oc3ccccc3)cc2)Oc2c(NC(=O)Nc3ccc(F)cc3)cccc2C1=O	T cruzi growth-1 125.9 | T cruzi growth-2 inactive | T cruzi growth-3 inactive | 3T3 cytotox inactive | 3T3 cytotox 2 inactive
O=C(C[C@@H]1CC[C@H]2[C@@H](COC[C@@H](O)CN2C(=O)Nc2cccc(Cl)c2)O1)N1CCCCC1	T cruzi growth-1 95 (no result: IDH1 mut inh) | T cruzi growth-2 inactive | T cruzi growth-3 inactive | 3T3 cytotox inactive | 3T3 cytotox 2 inactive
COc1ccc(S(=O)(=O)N2C[C@H](O)COC[C@H]3O[C@@H](CC(=O)NCc4ccc(Cl)c(Cl)c4)CC[C@@H]32)cc1	T cruzi growth-1 98.1 (no result: IDH1 mut inh) | T cruzi growth-2 100.1 | T cruzi growth-3 inactive | 3T3 cytotox inactive | 3T3 cytotox 2 42.4
C[C@@H](O)C#Cc1ccc([C@H]2[C@@H](CO)N3CCCCN(CC4CC4)C[C@H]23)cc1	none (no result: IDH1 mut inh)
C[C@H]1CN([C@@H](C)CO)C(=O)c2cccc(NC(=O)c3cnccn3)c2O[C@H]1CN(C)Cc1ccccc1	none
COc1ccc(S(=O)(=O)N2C[C@H](O)COC[C@@H]3O[C@H](CC(=O)NCc4ccc(Cl)c(Cl)c4)CC[C@H]32)cc1	T cruzi growth-1 143.9 (no result: IDH1 mut inh) | T cruzi growth-2 inactive | T cruzi growth-3 inactive | 3T3 cytotox inactive | 3T3 cytotox 2 63.6
C[C@H](CO)N1C[C@H](C)[C@H](CN(C)S(=O)(=O)c2ccccc2)Oc2ccc(NC(=O)Nc3ccc(F)cc3)cc2CC1=O	none (no result: IDH1 mut inh)
CCCC#Cc1ccc([C@@H]2[C@@H](CO)N3CCCCN(Cc4ccncc4)C[C@H]23)cc1	T cruzi growth-1 109 (no result: IDH1 mut inh) | T cruzi growth-2 98 | T cruzi growth-3 inactive | 3T3 cytotox 35 | 3T3 cytotox 2 67
O=C(O)[C@H]1[C@H](CO)[C@H]2Cn3c(ccc(/C=C/c4ccccc4)c3=O)[C@H]2N1C(=O)c1cnccn1	none (no result: Pf Dd2 growth, IDH1 mut inh)
C[C@H]1CN([C@@H](C)CO)C(=O)c2cc(C#Cc3ccccc3F)cnc2O[C@H]1CN(C)S(=O)(=O)c1ccccc1F	T cruzi growth-1 97.5! | T cruzi growth-2 107.3 | T cruzi growth-3 inactive | 3T3 cytotox 59.8 | 3T3 cytotox 2 40.3
CC(=O)N(C)C[C@H]1[C@H](c2ccc(-c3ccccc3)cc2)[C@@H](CO)N1C(=O)C1CC1	T cruzi growth-1 inconclusive (no result: IDH1 mut inh) | T cruzi growth-2 inactive | T cruzi growth-3 inactive | 3T3 cytotox inactive | 3T3 cytotox 2 inactive
